Consider 3 molecules from ChEMBL document CHEMBL1133691 (J Med Chem, 2000).

pIC50: −log10 of the molar value.

A short description of data set [1]: volume of distribution at steady state was observed after intravenous administration in rat. Format: ADME, organism-based. The settings on record: in vivo, read-out: Vss. The essentials: (§1)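 Male SD rats (233-264 g), 3 per group, given a 1 μmol/kg intravenous bolus into a tail vein in DMA:PEG400:citrate buffer (40:40:20), formulated at 2 μmol/mL. No anaesthesia. Tail-vein blood was sampled at 2, 10, 30, 60, 120, 240 and 360 min. Plasma was ethanol-precipitated and analysed by LC-MS/MS against spiked-plasma standard curves. Values are mean ± SD.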

A short description of data set [2]: Oral bioavailability. The class given is ADME, organism-based. The settings on record: rat, in vivo.
Data set [3] deals with Rattus norvegicus. Description: mean peak plasma concentration was observed after intravenous administration in rat. To be noted: in vivo. Also noted: route intravenous. Format: ADME, organism-based. In outline: as §1
Data set [4] in a line: plasma clearance was observed after intravenous administration in rat. Format: ADME, organism-based. In outline:
as §1

Data set [5] deals with Rattus norvegicus. Description: Area under curve in male SD rats was observed after intravenous administration in rat. Format: ADME, organism-based. To be noted: in vivo. The essentials:
as §1

The test system of data set [6] is Rattus norvegicus. The experiment in a line: mean peak plasma concentration was observed after oral administration in rat. The class given is ADME, organism-based. The settings on record: in vivo. The arrangement: route oral.
A short description of data set [7]: plasma half life was observed after intravenous administration in rat. Format: ADME, organism-based. In outline: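 Male SD rats (233-264 g), three per route; 1 μmol/kg given as a tail-vein bolus in DMA:PEG400:citrate buffer (40:40:20) vehicle at 2 μmol/mL, no anaesthesia. Tail-vein blood sampled at 2, 10, 30, 60, 120, 240 and 360 min; plasma ethanol-precipitated and analysed by LC-MS/MS against spiked-plasma standard curves. Values are means ± SD, n = 3.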

Data set [8] can be described thus: time required to reach maximum concentration (Cmax) after oral administration in rat. The class given is ADME, organism-based. The settings on record: in vivo.
The subject of data set [9] is Rattus norvegicus. Description: Area under curve in male SD rats was observed after oral administration in rat. Format: ADME, organism-based. To be noted: in vivo.
For data set [10], the target named is T1, Dihydrofolate reductase (Rattus norvegicus, UniProt Q920D2).
T1 sequence (Q920D2 whole entry): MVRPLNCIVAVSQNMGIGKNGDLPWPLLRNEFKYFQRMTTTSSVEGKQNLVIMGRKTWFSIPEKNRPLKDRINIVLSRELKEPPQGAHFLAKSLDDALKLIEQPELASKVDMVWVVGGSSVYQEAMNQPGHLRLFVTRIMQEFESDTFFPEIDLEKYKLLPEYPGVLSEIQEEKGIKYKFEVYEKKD
Description: Ability to inhibit recombinant rat liver dihydrofolate reductase.

The nature of data set [11]: Plasma clearance was observed after intravenous administration in rat. Format: ADME, organism-based. In outline:
as §1

A short description of data set [12]: Volume of distribution at steady state was observed after intravenous administration in rat. The class given is ADME, organism-based. The settings on record: in vivo, read-out: Vss. The essentials: as §1
Data set [13] concerns Rattus norvegicus. The experiment in a line: Mean peak plasma concentration was observed after intravenous administration in rat. The class given is ADME, organism-based. Also noted: route intravenous. The settings on record: in vivo. In outline:
as §1

Data set [14] concerns the target T2, Dihydrofolate reductase (Homo sapiens, UniProt P00374).
T2 sequence (P00374 whole entry): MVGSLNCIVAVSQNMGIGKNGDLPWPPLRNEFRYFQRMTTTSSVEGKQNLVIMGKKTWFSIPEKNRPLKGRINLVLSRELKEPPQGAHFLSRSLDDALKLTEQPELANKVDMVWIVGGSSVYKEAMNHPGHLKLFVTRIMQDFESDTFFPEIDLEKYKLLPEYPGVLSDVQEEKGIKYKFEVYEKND
The experiment in a line: Ability to inhibit recombinant human dihydrofolate reductase.

The nature of data set [15]: Time required to reach maximum concentration (Cmax) after oral administration in rat. The class given is ADME, organism-based. To be noted: in vivo.
For data set [16], the system named is Rattus norvegicus. The experiment in a line: Mean peak plasma concentration was observed after oral administration in rat. The arrangement: route oral. The settings on record: in vivo. Format: ADME, organism-based.
The nature of data set [17]: Plasma half life was observed after intravenous administration in rat. Format: ADME, organism-based. In outline: as §1

One may read the bioavailability as dose-corrected exposure relative to a reference, in per cent. A lower bioavailability goes with poor availability. One may read the Cmax as the peak of the concentration-time curve. A word on the clearance: it is the volume of plasma or blood freed of the substance per unit of time. By half-life is commonly meant the time in which the quantity being followed falls by half. A lower half-life goes with fast loss. In general, Tmax refers to the time from dosing to the highest level. By AUC is commonly meant concentration integrated over time. Lower therefore signals less exposure. As for `CN(Cc1cnc2nc(N)nc(N)c2n1)c1ccc(C(=O)N[C@@H](CCC(=O)O)C(=O)O)cc1` [METHOTREXATE], the Vd in [1] is 0.36 L/kg. In addition, the bioavailability in [2] is 5.8%. The Cmax in the data set with Rattus norvegicus [3] came to 8.26 µM; in the data set with Rattus norvegicus [6], 0.266 µM. This molecule came in with a clearance in data set [4] of 11 mL/min/kg. In the data set on Rattus norvegicus [5], this molecule came in with an AUC inf of 1.56 µM·h. The molecule further showed a half-life in data set [7] of 54 min. Moreover, the Tmax in data set [8] was 40.2 min. In the data set with Rattus norvegicus [9], the AUC came out at 0.838 µM·h.

As usually defined, the pIC50 is the negative decadic logarithm of the IC50, by convention in mol/L. `Nc1nc(N)c2nc(COC(=O)c3ccc(C(=O)N[C@@H](CCC(=O)O)C(=O)O)cc3)cnc2n1`: the pIC50 on Dihydrofolate reductase [10] was 6.92.

In data set [11], `Nc1nc(N)c2cc(COC(=O)c3ccc(C(=O)N[C@@H](CCC(=O)O)C(=O)O)cc3)ccc2n1` gave a clearance of 15 mL/min/kg. For the same molecule, the Vd in data set [12] came to 0.42 L/kg. In addition, the pIC50 on Dihydrofolate reductase [10] is 7.71; on Dihydrofolate reductase [14], 6.90. The molecule further showed a bioavailability in [2] of 3.4%. Also, the Cmax in the data set with Rattus norvegicus [13] is 9.17 µM; with Rattus norvegicus [16], 0.144 µM. Further, the Tmax in data set [15] amounted to 40.2 min. Further, in the data set with Rattus norvegicus [5], the AUC inf was determined as 1.23 µM·h. The same molecule showed a half-life in data set [17] of 60 min. Besides, the AUC with Rattus norvegicus [9] was 0.384 µM·h.
